One block for each compound: values may come before it.
Tests used:
K351 of XRCC6 (Ku70) = K351 of XRCC6 (Ku70) (Homo sapiens, UniProt P12956); experiment: competitive isoTOP-ABPP, XRCC6; format: binding
Outline: (§1)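 Human cancer cell (MDA-MB-231, Ramos) soluble or membrane fractions at 1.8 mg·mL⁻¹, or live cells, were exposed to test compound or DMSO. Proteomes were then labelled with lysine probe 1 (100 µM, 1 h, 23 °C). Compound samples were clicked to light and DMSO samples to heavy TEV-biotin tags, then streptavidin-enriched, trypsinised, TEV-released and analysed by MS. R was taken as the median peptide ratio per lysine.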

Ku70/Ku80 heterodimer = Ku70/Ku80 heterodimer (Homo sapiens, UniProt P12956); experiment: Ku70/Ku80 heterodimerization assay; format: biochemical; settings: pre-treatment of recombinantly expressed Ku70
Chain of Ku70/Ku80 heterodimer (P12956 whole entry, one chain of several): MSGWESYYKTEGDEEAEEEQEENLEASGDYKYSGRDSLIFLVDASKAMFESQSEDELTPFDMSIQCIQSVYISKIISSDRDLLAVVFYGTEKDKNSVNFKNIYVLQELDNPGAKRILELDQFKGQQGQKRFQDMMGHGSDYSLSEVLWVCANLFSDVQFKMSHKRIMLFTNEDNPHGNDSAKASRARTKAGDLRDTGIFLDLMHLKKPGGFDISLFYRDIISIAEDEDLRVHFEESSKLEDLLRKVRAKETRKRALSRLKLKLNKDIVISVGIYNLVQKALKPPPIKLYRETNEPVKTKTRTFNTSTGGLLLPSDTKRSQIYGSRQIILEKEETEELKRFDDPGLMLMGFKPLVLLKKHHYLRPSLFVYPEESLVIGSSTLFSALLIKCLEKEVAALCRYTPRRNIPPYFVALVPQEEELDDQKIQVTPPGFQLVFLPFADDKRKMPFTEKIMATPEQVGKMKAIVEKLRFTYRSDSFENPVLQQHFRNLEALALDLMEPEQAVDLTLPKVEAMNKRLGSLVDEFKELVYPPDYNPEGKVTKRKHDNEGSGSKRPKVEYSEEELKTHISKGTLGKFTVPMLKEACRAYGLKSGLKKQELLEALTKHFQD

[1] = molecular target: preformed Ku70-Ku80 complex (Homo sapiens, UniProt P12956); experiment: treatment of preformed Ku70-Ku80 complex; format: biochemical; settings: 1 h, 23 °C
Chain of preformed Ku70-Ku80 complex (P12956 whole entry, one chain of several): as above
Outline: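 Lysates of HEK293T cells co-expressing WT Ku80 with WT or K351R Ku70 were first anti-Flag co-immunoprecipitated (1 h, 4 °C). The captured complex was then exposed to test compound or DMSO at the stated concentrations (1 h, 23 °C), washed, and analysed by Western blot. Blots represent four independent experiments.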

[2] = molecular target: K351R mutant of Ku70 with Ku80 (Homo sapiens, UniProt P12956, K351R); experiment: Ku70/Ku80 heterodimerization assay, K351R mutant of Ku70; format: biochemical
Chain of K351R mutant of Ku70 with Ku80 (P12956 whole entry K351R): as the sequence (P12956 whole entry, one chain of several) above, with K351R counted along it
Outline: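 FLAG-Ku70 (WT or K351R) HEK293T lysates were sonicated in 1% NP-40 buffer with protease inhibitors and normalised to 1.0 mg·mL⁻¹. They were treated with test compound or DMSO (1 h, 23 °C), then mixed with WT Ku80 lysate (1.0 mg·mL⁻¹, 1 h, 23 °C). Anti-FLAG co-IP (1 h, 4 °C) and four washes in 0.2% NP-40 buffer followed, with anti-HA immunoblot read-out.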

WT-CPOX (K404) = molecular target: T1, WT-CPOX (K404) (Homo sapiens, UniProt P36551); format: binding; settings: compounds 50 µM, 1 h; gel-ABPP
T1 sequence (P36551 111-454): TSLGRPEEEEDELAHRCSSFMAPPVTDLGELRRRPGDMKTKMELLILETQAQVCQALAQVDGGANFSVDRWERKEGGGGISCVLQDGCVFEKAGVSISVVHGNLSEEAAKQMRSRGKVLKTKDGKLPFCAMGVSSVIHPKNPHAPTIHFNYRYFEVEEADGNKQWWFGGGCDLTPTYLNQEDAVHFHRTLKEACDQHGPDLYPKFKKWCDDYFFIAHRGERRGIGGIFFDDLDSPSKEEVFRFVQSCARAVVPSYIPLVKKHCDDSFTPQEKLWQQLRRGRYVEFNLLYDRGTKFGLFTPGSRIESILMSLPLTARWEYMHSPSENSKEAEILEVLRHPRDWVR

K404 of CPOX = molecular target: T2, K404 of CPOX (Homo sapiens, UniProt P36551); experiment: competitive isoTOP-ABPP with probe P1, CPOX lysines; format: binding; settings: R ≥ 4 defines liganded
T2 sequence (P36551 111-454): T1 sequence (P36551 111-454)
Outline: as §1

K53 of GSTT2B = molecular target: T3, K53 of GSTT2B (Homo sapiens, UniProt P0CG30); experiment: competitive isoTOP-ABPP; format: binding
T3 sequence (P0CG30 1-244): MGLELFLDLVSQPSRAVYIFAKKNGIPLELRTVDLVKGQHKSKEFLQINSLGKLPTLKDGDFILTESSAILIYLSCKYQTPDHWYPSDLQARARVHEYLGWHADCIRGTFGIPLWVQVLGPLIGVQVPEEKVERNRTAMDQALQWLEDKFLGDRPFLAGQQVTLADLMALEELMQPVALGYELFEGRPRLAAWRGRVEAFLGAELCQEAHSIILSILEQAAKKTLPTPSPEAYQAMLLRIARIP
Outline: as §1

Chain of K351 of XRCC6 (Ku70) (P12956 whole entry): as the sequence (P12956 whole entry, one chain of several) above

SMILES: O=c1[nH]c2ccccc2c(=O)o1 [Compound 11e]
liganding of K351 of XRCC6 (K351 of XRCC6 (Ku70)): liganded
blockade of Ku70 co-immunoprecipitation with Ku80 (Ku70/Ku80 heterodimer): blocked co-immunoprecipitation with Ku80 in a concentration-dependent manner
effect on preformed Ku70-Ku80 complex [1]: does not block
blockade of co-immunoprecipitation of K351R mutant of Ku70 with Ku80 [2]: Neither 11e nor 33e blocked

blockade of P4 labelling of WT-CPOX (WT-CPOX (K404)): partially blocked
R value (DMSO/compound) for K404 of CPOX (K404 of CPOX): 3.3
SMILES: O=Cc1c(O)cc(O)cc1O [Compound 28p]

SMILES: O=C(ON1C(=O)c2ccccc2C1=O)c1cc(C(F)(F)F)cc(C(F)(F)F)c1 [Compound 12a]
engagement of K53 of GSTT2B by chemical proteomics (K53 of GSTT2B): engaged
